Experimental data from ChEMBL document CHEMBL1148521, “Synthesis, antitumor activity, and mechanism of action of benzo[a]pyrano[3,2-h]acridin-7-one analogues of acronycine” (J Med Chem, 2006).
Calls of active or inactive are those of the source. The calls are words filed in the database; no cut-off is given here.

What was measured:
L1210 [1] = experiment: Antiproliferative activity against mouse L1210 cell line by MTT assay; assay type: functional, cell-based
How it was run: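 L1210 cells cultured in RPMI 1640 with 10% fetal calf serum, 2 mM glutamine, penicillin/streptomycin and 10 mM HEPES pH 7.4. Exposed to nine serial drug dilutions in triplicate for 48 h (four doubling times), then read by tetrazolium (MTT) assay. IC50 is the concentration cutting optical density by 50% versus untreated controls; mean of at least three independent experiments.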

KB 3-1 = experiment: Antiproliferative activity against human KB-3-1 cell line by MTT assay; assay type: functional, cell-based
How it was run: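 KB-3-1 cells grown in DMEM with 10% fetal calf serum, 2 mM glutamine, penicillin/streptomycin and 10 mM HEPES pH 7.4. Microculture tetrazolium assay: nine serial drug dilutions in triplicate for 96 h (four doubling times). IC50 is the concentration halving optical density relative to untreated controls; mean of at least three separate experiments.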

L1210 [2] = experiment: Cell cycle arrest in L1210 cell line by accumulation at S phase at 10 uM after 21 hrs; assay type: functional, Mus musculus
How it was run: (§1)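 L1210 cells at 5 × 10⁵ cells/mL treated 21 h with various drug concentrations. Then ethanol-fixed (70%), washed, and stained 30 min at 20 °C in PBS with 100 µg/mL RNase and 50 µg/mL propidium iodide. Flow cytometry on 10 000 cells per sample. Highest percentage of S-phase cells reported with the concentration giving it.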

Nucleic Acid = experiment: Alkylation of DNA at 50 uM by gel shift assay; assay type: nucleic-acid assay
How it was run: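 Radiolabeled 117-bp pBS DNA fragment (EcoRI/PvuII cut, 3′-end-labeled at EcoRI site with [³²P]dATP, gel-purified) incubated with drug at 50 µM in 1 mM Na cacodylate pH 7.0, dark, room temperature, 2 h or 24 h. Resolved on native polyacrylamide gel in TBE; bound versus free DNA scored as strong, weak or no alkylation.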

L1210 [3] = experiment: Cell cycle arrest in L1210 cell line by accumulation at S phase at 5 uM after 21 hrs; assay type: functional, Mus musculus; how it was run: as §1
L1210 [4] = experiment: Cell cycle arrest in L1210 cell line by accumulation at S phase at 2.5 uM after 21 hrs; assay type: functional, Mus musculus; how it was run: as §1
MC-38 = experiment: Antiproliferative activity against mouse C38 cell line implanted in B6D2F1 mouse at 4 mg/kg, iv; assay type: functional
L1210 [5] = experiment: Cell cycle arrest in L1210 cell line by accumulation at S phase after 21 hrs; assay type: functional, cell-based; details: Mus musculus; how it was run: as §1
L1210 [6] = experiment: Cell cycle arrest in L1210 cell line by accumulation at S phase at 0.25 uM after 21 hrs; assay type: functional, Mus musculus; how it was run: as §1

Row | IC50 (L1210 [1]) [nM] | IC50 (KB 3-1) [nM] | Activity (Nucleic Acid) | SMILES | Activity (L1210 [2]) [%] | Activity (L1210 [3]) [%] | Activity (L1210 [4]) [%] | Activity (MC-38) [%] | Activity (L1210 [5]) | Activity (L1210 [6]) [%]
1 | 500 | 100 | Active | CCC(=O)O[C@@H]1[C@H](O)c2c(cc(OC)c3c(=O)c4c5ccccc5ccc4n(C)c23)OC1(C)C (racemic) |  | 69 |  |  |  | 
2 | 500 | 100 | Active | CCC(=O)O[C@@H]1c2c(cc(OC)c3c(=O)c4c5ccccc5ccc4n(C)c23)OC(C)(C)[C@@H]1OC(=O)CC (racemic) |  | 70 |  |  |  | 
3 | 800 | 300 | Active | COc1cc2c(c3c1c(=O)c1c4ccccc4ccc1n3C)[C@@H](O)[C@@H](OC(=O)c1ccccc1)C(C)(C)O2 (racemic) |  |  | 73 |  |  | 
4 | 49000 | 32000 | inactive | COc1cc2c(c3c1c(=O)c1c4ccccc4ccc1n3C)[C@@H](O)[C@@H](O)C(C)(C)O2 (racemic) |  |  |  |  |  | 
5 | 800 | 100 | Active | COc1cc2c(c3c1c(=O)c1c4ccccc4ccc1n3C)[C@@H](OC(C)=O)[C@@H](OC(=O)CC(C)C)C(C)(C)O2 (racemic) |  | 76 |  |  |  | 
6 | 1000 | 200 | Active | COc1cc2c(c3c1c(=O)c1c4ccccc4ccc1n3C)[C@@H](O)[C@@H](OC(=O)CC(C)C)C(C)(C)O2 (racemic) |  | 73 |  |  |  | 
7 | 2000 | 6300 | inactive | COc1cc2c(c3c1c(=O)c1c4ccccc4ccc1n3C)C(=O)[C@@H](OC(C)=O)C(C)(C)O2 |  |  |  |  |  | 
8 | 700 | 150 | Active | COc1cc2c(c3c1c(=O)c1c4ccccc4ccc1n3C)[C@@H](OC(C)=O)[C@@H](OC(C)=O)C(C)(C)O2 (racemic) |  | 68 |  | > 80 |  | 
9 | 700 | 100 | Active | C=CCCC(=O)O[C@@H]1[C@H](OC(C)=O)c2c(cc(OC)c3c(=O)c4c5ccccc5ccc4n(C)c23)OC1(C)C (racemic) |  | 78 |  |  |  | 
10 | 800 | 250 | inactive | C=CCCC(=O)O[C@@H]1[C@H](O)c2c(cc(OC)c3c(=O)c4c5ccccc5ccc4n(C)c23)OC1(C)C (racemic) |  | 70 |  |  |  | 
11 | 700 | 200 | Active | COc1cc2c(c3c1c(=O)c1c4ccccc4ccc1n3C)[C@@H](O)[C@@H](OC(C)=O)C(C)(C)O2 (racemic) |  | 76 |  |  |  | 
12 | 500 | 100 | Active | COc1cc2c(c3c1c(=O)c1c4ccccc4ccc1n3C)[C@@H](O)[C@@H](OC(=O)N(C)C)C(C)(C)O2 (racemic) | 73 |  |  |  |  | 

The remaining lines, values behind:

Row | SMILES | IC50 (L1210 [1]) [nM] | IC50 (KB 3-1) [nM] | Activity (Nucleic Acid) | Activity (L1210 [2]) [%] | Activity (L1210 [3]) [%] | Activity (L1210 [4]) [%] | Activity (MC-38) [%] | Activity (L1210 [5]) | Activity (L1210 [6]) [%]
13 | CCN(CC)C(=O)O[C@@H]1c2c(cc(OC)c3c(=O)c4c5ccccc5ccc4n(C)c23)OC(C)(C)[C@@H]1OC(=O)N(CC)CC (racemic) | 900 | 800 | Active | 43 |  |  |  |  | 
14 | COc1cc2c(c3c1c(=O)c1cc4ccccc4cc1n3C)[C@@H](OC(C)=O)[C@@H](OC(C)=O)C(C)(C)O2 (racemic) | 700 | 100 | Active |  | 73 |  |  |  | 
15 | C=CCCC(=O)O[C@@H]1c2c(cc(OC)c3c(=O)c4c5ccccc5ccc4n(C)c23)OC(C)(C)[C@@H]1OC(=O)CCC=C (racemic) | 500 | 130 | Active | 66 |  |  |  |  | 
16 | COc1cc2c(c3nc4ccc5ccccc5c4c(OC)c13)[C@@H](OC(C)=O)[C@@H](OC(C)=O)C(C)(C)O2 (racemic) | 8000 | 7200 | inactive |  |  |  |  |  | 
17 | COc1cc2c(c3c1c(=O)c1ccccc1n3C)C=CC(C)(C)O2 [ACRONINE] | 23000 | 3700 |  |  |  |  |  |  | 
18 | COc1cc2c(c3nc4ccc5ccccc5c4c(OC)c13)C=CC(C)(C)O2 | 28000 | 33000 |  |  |  |  |  |  | 
19 | COc1cc2c(c3nc4ccc5ccccc5c4c(OC)c13)[C@@H](O)[C@@H](O)C(C)(C)O2 (racemic) | 1400 | 6300 | inactive |  |  |  |  |  | 
20 | COc1cc2c(c3c1c(=O)c1c4ccccc4ccc1n3C)[C@@H](OC(=O)CC(C)C)[C@@H](OC(=O)CC(C)C)C(C)(C)O2 (racemic) | 700 | 150 | Active | 60 |  |  |  |  | 
21 | COc1cc2c(c3c1c(=O)c1c4ccccc4ccc1n3C)C=CC(C)(C)O2 [BENZO[A]ACRONYCINE] | 2500 | 8600 |  |  |  |  |  | inactive | 
22 | COc1cc2c(c3c1c(=O)c1c4ccccc4ccc1n3C)[C@H]1OC(=O)O[C@H]1C(C)(C)O2 (racemic) | 60 | 15 | inactive |  |  |  |  |  | 64
23 | COc1cc2c(c3nc4ccc5ccccc5c4c(O)c13)C(=O)C(O)C(C)(C)O2 (centres undefined) | 500 | 2000 | inactive |  |  |  |  | inactive | 
